Reference: ChEMBL document CHEMBL1125116 (J Med Chem, 1990)

Tests used:
Type in all cases: ADME, organism-based
Rattus norvegicus [1] = experiment: Biodistribution of [125I]IBF in blood was determined in rats 15 minutes after intraveneous injection; conditions: in vivo, iv, 0.25 h
Summary of the method: (§1)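 Male Sprague–Dawley rats (225–300 g) with free access to food and water. Under halothane anesthesia they received [125I]IBF (8–10 μCi in 0.2 mL saline) into the femoral vein. Rats were killed by cardiac excision under halothane at the stated time. Organs were weighed and gamma-counted, and % dose/organ was taken against diluted aliquots of the injectate. Blood was assumed to be 7% of body weight and muscle 40%.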

Rattus norvegicus [2] = experiment: Biodistribution of [125I]-IBF in blood was determined in rats 2 minutes after intraveneous injection; conditions: in vivo, iv; summary of the method: as §1
Rattus norvegicus [3] = experiment: Biodistribution of [125I]IBF in blood was determined in rats 30 minutes after intraveneous injection; conditions: in vivo, iv, 0.5 h; summary of the method: as §1
Rattus norvegicus [4] = experiment: Biodistribution of [125I]-IBF in blood was determined in rats 60 minutes after intraveneous injection; conditions: in vivo, iv, 1 h; summary of the method: as §1
Rattus norvegicus [5] = experiment: Biodistribution of [125I]IBF in blood was determined in rats 120 minutes after intraveneous injection; conditions: in vivo, iv, 2 h; summary of the method: as §1
Rattus norvegicus [6] = experiment: Biodistribution of [125I]IBF in brain was determined in rats 15 minutes after intraveneous injection; conditions: in vivo, iv, 0.25 h; summary of the method: as §1
Rattus norvegicus [7] = experiment: Biodistribution of [125I]IBF in brain was determined in rats 2 minutes after intraveneous injection; conditions: in vivo, iv; summary of the method: as §1
Rattus norvegicus [8] = experiment: Biodistribution of [125I]IBF in brain was determined in rats 60 minutes after intraveneous injection; conditions: in vivo, iv, 1 h; summary of the method: as §1
Rattus norvegicus [9] = experiment: Biodistribution of [125I]IBF in brain was determined in rats 120 minutes after intraveneous injection; conditions: in vivo, iv, 2 h; summary of the method: as §1
Rattus norvegicus [10] = experiment: Biodistribution of [125I]IBF in brain/blood was determined in rats 15 minutes after intraveneous injection; conditions: in vivo, iv, 0.25 h
Rattus norvegicus [11] = experiment: Biodistribution of [125I]IBF in brain/blood was determined in rats 2 minutes after intraveneous injection; conditions: in vivo, iv
Rattus norvegicus [12] = experiment: Biodistribution of [125I]IBF in brain/blood was determined in rats 30 minutes after intraveneous injection; conditions: in vivo, iv, 0.5 h
Rattus norvegicus [13] = experiment: Biodistribution of [125I]IBF in brain/blood was determined in rats 60 minutes after intraveneous injection; conditions: in vivo, iv, 1 h
Rattus norvegicus [14] = experiment: Biodistribution of [125I]IBF in brain/blood was determined in rats 120 minutes after intraveneous injection; conditions: in vivo, iv, 2 h
Rattus norvegicus [15] = experiment: Biodistribution of [125I]IBF in heart was determined in rats 15 minutes after intraveneous injection; conditions: in vivo, iv, 0.25 h; summary of the method: as §1
Rattus norvegicus [16] = experiment: Biodistribution of [125I]IBF in heart was determined in rats 2 minutes after intraveneous injection; conditions: in vivo, iv; summary of the method: as §1
Rattus norvegicus [17] = experiment: Biodistribution of [125I]-IBF in heart was determined in rats 30 minutes after intraveneous injection; conditions: in vivo, iv, 0.5 h; summary of the method: as §1
Rattus norvegicus [18] = experiment: Biodistribution of [125I]-IBF in heart was determined in rats 120 minutes after intraveneous injection; conditions: in vivo, iv, 2 h; summary of the method: as §1
Rattus norvegicus [19] = experiment: Biodistribution of [125I]IBF in kidney was determined in rats 15 minutes after intraveneous injection; conditions: in vivo, iv, 0.25 h; summary of the method: as §1
Rattus norvegicus [20] = experiment: Biodistribution of [125I]IBF in kidney was determined in rats 2 minutes after intraveneous injection; conditions: in vivo, iv; summary of the method: as §1
Rattus norvegicus [21] = experiment: Biodistribution of [125I]IBF in kidney was determined in rats 30 minutes after intraveneous injection; conditions: in vivo, iv, 0.5 h; summary of the method: as §1
Rattus norvegicus [22] = experiment: Biodistribution of [125I]IBF in kidney was determined in rats 60 minutes after intraveneous injection; conditions: in vivo, iv, 1 h; summary of the method: as §1
Rattus norvegicus [23] = experiment: Biodistribution of [125I]IBF in kidney was determined in rats 120 minutes after intraveneous injection; conditions: in vivo, iv, 2 h; summary of the method: as §1
Rattus norvegicus [24] = experiment: Biodistribution of [125I]IBF in liver was determined in rats 15 minutes after intraveneous injection; conditions: in vivo, iv, 0.25 h; summary of the method: as §1
Rattus norvegicus [25] = experiment: Biodistribution of [125I]IBF in liver was determined in rats 2 minutes after intraveneous injection; conditions: in vivo, iv; summary of the method: as §1
Rattus norvegicus [26] = experiment: Biodistribution of [125I]IBF in liver was determined in rats 30 minutes after intraveneous injection; conditions: in vivo, iv, 0.5 h; summary of the method: as §1
Rattus norvegicus [27] = experiment: Biodistribution of [125I]IBF in srtiatum was determined in rats 15 minutes after intraveneous injection; conditions: in vivo, iv, 0.25 h
Rattus norvegicus [28] = experiment: Biodistribution of [125I]IBF in striatum was determined in rats 2 minutes after intraveneous injection; conditions: in vivo, iv
Summary of the method: (§2)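 Male Sprague–Dawley rats (225–300 g) with free access to food and water were anesthetized with halothane. Each received 0.2 mL saline containing 8–10 μCi [125I]IBF into the femoral vein and was killed by cardiac excision under halothane at set times. Organs were weighed and gamma-counted, and uptake was calculated against diluted aliquots of the injected dose.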

Rattus norvegicus [29] = experiment: Biodistribution of [125I]IBF in striatum was determined in rats 30 minutes after intraveneous injection; conditions: in vivo, iv, 0.5 h; summary of the method: as §2
Rattus norvegicus [30] = experiment: Biodistribution of [125I]IBF in striatum was determined in rats 60 minutes after intraveneous injection; conditions: in vivo, iv, 1 h; summary of the method: as §2

CCN1CCC[C@H]1CNC(=O)c1cc(I)cc2c1OCC2
Dose/organ (Rattus norvegicus [1]): 1.8% | Dose/organ (Rattus norvegicus [2]): 3.5% | Dose/organ (Rattus norvegicus [3]): 1.26% | Dose/organ (Rattus norvegicus [4]): 0.98% | Dose/organ (Rattus norvegicus [5]): 0.23% | Dose/organ (Rattus norvegicus [6]): 0.54% | Dose/organ (Rattus norvegicus [7]): 0.98% | Dose/organ (Rattus norvegicus [8]): 0.17% | Dose/organ (Rattus norvegicus [9]): 0.07% | Dose/organ (Rattus norvegicus [10]): 3.01 | Dose/organ (Rattus norvegicus [11]): 2.64 | Dose/organ (Rattus norvegicus [12]): 2.26 | Dose/organ (Rattus norvegicus [13]): 1.9 | Dose/organ (Rattus norvegicus [14]): 1.53 | Dose/organ (Rattus norvegicus [15]): 0.2% | Dose/organ (Rattus norvegicus [16]): 0.81% | Dose/organ (Rattus norvegicus [17]): 0.11% | Dose/organ (Rattus norvegicus [18]): 0.02% | Dose/organ (Rattus norvegicus [19]): 2.92% | Dose/organ (Rattus norvegicus [20]): 7.58% | Dose/organ (Rattus norvegicus [21]): 1.58% | Dose/organ (Rattus norvegicus [22]): 1.01% | Dose/organ (Rattus norvegicus [23]): 0.68% | Dose/organ (Rattus norvegicus [24]): 16.16% | Dose/organ (Rattus norvegicus [25]): 16.32% | Dose/organ (Rattus norvegicus [26]): 11.59% | Dose/organ (Rattus norvegicus [27]): 0.842% | Dose/organ (Rattus norvegicus [28]): 0.743% | Dose/organ (Rattus norvegicus [29]): 0.66% | Dose/gram (Rattus norvegicus [30]): 0.705 % dose/g
